Assay results: PMC4401146 (Journal of Cellular and Molecular Medicine, 2008)
No end group written: not given here.

Assays:
Type in all cases: biochemical
PMCA4 = PMCA4 (Homo sapiens, UniProt P23634); test: PMCA Ca2+-Mg2+-ATPase in human erythrocyte ghosts, coupled enzyme assay
In short: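 Human erythrocyte leaky ghosts were EDTA-washed to strip calmodulin; 0.2–0.4 mg protein per assay. Pyruvate kinase–LDH coupled NADH assay at 37°C in 30 mM imidazole-HCl pH 7.0 with 0.1 mM ouabain, 6 mM MgCl2, 0.5 mM ATP, 0.5 mM EGTA and 4 μg/ml calmodulin. Basal Mg2+-ATPase was subtracted from activity after CaCl2 addition. Ki came from a non-linear fit, saturating substrates; 3–4 measurements over 2–4 days.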

PMCA3 = biological target: T1, PMCA3 (Homo sapiens, UniProt Q16720); test: Ca2+-Mg2+-ATPase of microsomes from overexpressing insect cells sf9
T1 sequence (Q16720 1-1220): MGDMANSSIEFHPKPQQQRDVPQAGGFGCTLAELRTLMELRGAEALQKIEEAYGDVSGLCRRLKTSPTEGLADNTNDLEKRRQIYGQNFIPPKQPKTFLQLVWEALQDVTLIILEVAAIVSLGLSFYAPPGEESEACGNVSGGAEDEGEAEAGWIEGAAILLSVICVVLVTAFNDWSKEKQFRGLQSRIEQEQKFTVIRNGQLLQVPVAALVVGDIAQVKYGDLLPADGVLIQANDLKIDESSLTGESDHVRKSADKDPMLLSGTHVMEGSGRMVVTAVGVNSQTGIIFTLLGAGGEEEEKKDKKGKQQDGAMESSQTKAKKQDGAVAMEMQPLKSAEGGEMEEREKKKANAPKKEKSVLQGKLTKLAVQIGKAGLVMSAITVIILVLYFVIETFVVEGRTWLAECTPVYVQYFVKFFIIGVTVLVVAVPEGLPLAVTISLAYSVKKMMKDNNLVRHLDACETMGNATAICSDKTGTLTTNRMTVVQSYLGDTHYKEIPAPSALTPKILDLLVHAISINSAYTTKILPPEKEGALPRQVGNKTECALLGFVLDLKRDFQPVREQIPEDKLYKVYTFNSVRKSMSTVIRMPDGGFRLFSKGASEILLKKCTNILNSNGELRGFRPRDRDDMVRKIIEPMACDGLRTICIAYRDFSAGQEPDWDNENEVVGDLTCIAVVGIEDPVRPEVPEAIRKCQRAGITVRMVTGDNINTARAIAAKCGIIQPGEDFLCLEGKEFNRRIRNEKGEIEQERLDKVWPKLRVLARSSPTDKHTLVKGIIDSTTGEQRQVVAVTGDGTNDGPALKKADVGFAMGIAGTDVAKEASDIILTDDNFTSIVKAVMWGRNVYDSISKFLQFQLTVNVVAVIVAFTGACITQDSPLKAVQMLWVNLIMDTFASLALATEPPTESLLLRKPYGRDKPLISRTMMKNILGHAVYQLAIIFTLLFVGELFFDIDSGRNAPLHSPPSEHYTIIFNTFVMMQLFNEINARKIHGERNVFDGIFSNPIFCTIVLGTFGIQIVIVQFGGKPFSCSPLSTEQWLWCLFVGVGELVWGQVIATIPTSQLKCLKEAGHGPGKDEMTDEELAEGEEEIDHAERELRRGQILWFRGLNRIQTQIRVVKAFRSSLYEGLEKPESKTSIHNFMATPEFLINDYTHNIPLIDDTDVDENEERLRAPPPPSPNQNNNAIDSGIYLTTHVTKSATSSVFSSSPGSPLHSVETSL
In short: (§1)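 Sources: a plasma membrane-enriched fraction from rabbit duodenal mucosa, rich in PMCA1 with little PMCA4, and microsomes from baculovirus-infected Sf9 cells expressing PMCA2 or PMCA3. Activity was followed by NADH loss in a coupled assay at 37°C: basal Mg2+-ATPase, then CaCl2 added, difference taken. Each day's mean control activity was 100%. Ki was fitted by non-linear regression; 3–4 measurements over 2–4 days.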

PMCA1 = biological target: T2, PMCA1 (Oryctolagus cuniculus, UniProt Q00804); test: Ca2+-Mg2+-ATPase of rabbit duodenal mucosal PM rich fraction
T2 sequence (Q00804 1-1220): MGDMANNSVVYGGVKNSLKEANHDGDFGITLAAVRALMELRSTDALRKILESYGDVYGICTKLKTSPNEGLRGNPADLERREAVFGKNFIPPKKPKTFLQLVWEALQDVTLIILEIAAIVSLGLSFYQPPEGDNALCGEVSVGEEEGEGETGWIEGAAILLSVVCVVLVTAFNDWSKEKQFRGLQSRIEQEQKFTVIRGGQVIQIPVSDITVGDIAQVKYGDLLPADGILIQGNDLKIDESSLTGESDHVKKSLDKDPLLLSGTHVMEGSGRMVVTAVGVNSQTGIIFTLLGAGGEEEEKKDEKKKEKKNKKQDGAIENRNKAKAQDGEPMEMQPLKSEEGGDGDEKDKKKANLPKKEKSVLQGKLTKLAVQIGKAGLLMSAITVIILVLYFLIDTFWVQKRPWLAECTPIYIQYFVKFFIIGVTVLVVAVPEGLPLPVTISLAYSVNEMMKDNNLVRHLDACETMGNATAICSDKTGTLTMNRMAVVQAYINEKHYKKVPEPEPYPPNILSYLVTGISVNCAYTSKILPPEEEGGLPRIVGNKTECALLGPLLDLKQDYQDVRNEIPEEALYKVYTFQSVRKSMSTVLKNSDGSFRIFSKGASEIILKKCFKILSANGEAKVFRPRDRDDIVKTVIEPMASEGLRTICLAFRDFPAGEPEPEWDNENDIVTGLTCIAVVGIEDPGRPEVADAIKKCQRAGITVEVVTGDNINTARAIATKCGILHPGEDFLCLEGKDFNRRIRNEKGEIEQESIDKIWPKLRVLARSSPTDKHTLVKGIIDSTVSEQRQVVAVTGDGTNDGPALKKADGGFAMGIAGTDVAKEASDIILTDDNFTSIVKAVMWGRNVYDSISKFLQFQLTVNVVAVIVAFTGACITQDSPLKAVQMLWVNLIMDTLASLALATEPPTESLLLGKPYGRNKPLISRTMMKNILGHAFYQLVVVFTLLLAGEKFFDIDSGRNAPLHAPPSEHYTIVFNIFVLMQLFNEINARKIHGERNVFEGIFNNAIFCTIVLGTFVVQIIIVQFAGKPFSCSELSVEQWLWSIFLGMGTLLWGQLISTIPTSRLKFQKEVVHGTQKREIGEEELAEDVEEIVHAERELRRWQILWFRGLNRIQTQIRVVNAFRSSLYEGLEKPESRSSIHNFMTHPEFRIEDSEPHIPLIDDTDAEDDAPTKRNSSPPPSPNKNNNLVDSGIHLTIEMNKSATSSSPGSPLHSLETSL
In short: as §1

PMCA2 = biological target: T3, PMCA2 (Homo sapiens, UniProt Q01814); test: Ca2+-Mg2+-ATPase of microsomes from overexpressing insect cells sf9
T3 sequence (Q01814 1-1243): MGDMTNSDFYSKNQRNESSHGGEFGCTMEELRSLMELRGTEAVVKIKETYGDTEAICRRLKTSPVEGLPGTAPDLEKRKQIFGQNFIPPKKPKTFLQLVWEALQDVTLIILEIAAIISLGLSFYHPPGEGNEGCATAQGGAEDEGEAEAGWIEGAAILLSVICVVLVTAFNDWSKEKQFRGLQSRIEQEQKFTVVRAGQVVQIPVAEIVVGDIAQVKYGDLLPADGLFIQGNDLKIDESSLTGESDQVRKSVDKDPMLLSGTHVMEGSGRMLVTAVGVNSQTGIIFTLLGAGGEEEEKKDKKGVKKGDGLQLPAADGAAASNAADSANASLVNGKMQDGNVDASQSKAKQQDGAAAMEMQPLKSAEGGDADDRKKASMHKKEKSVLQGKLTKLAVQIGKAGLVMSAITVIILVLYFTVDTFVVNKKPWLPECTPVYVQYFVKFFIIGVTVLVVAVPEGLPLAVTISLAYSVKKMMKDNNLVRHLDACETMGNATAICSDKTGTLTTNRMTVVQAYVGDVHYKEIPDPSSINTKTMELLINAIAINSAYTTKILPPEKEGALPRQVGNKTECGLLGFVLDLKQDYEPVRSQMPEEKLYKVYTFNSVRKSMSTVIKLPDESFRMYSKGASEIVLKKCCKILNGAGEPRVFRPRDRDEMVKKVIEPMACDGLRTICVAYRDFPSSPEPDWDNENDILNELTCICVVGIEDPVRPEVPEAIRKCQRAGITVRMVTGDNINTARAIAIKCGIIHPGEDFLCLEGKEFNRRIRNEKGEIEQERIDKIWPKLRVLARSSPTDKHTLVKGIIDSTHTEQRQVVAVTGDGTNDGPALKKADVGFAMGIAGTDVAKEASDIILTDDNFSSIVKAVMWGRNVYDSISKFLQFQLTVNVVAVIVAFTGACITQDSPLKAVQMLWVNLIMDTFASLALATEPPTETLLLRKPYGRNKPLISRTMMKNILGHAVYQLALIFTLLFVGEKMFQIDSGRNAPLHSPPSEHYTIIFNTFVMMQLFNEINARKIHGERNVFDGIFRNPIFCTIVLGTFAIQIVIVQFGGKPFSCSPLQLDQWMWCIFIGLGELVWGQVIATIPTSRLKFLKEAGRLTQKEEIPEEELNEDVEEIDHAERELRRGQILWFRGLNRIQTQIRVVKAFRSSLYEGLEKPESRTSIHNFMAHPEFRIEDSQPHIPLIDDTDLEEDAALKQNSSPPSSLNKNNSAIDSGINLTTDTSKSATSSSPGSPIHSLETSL
In short: as §1

Ki (PMCA4): 2.3 ± 0.3 µM
Ki (PMCA3): 67 ± 8 µM
Ki (PMCA1): 21 ± 6 µM
Ki (PMCA2): 40 ± 10 µM
Substance: TAWSEVLDLLRRGGGSK-NH2 [caloxin 1c2]
